Experimental data published in ChEMBL document CHEMBL1133995, “Synthesis and P2Y receptor activity of a series of uridine dinucleoside 5'-polyphosphates” (Bioorg Med Chem Lett, 2001).

Key:
Assay type in all cases: functional, cell-based; call rule not given here
P2Y purinoceptor 4 [1] = target: T1, P2Y purinoceptor 4 (Homo sapiens, UniProt P51582); assay: Agonist activity evaluated as change in the level of cytosolic calcium in 1321N astrocytoma cells infected with a retrovirus encoding the human P2Y4 receptor
T1 sequence (P51582 whole entry): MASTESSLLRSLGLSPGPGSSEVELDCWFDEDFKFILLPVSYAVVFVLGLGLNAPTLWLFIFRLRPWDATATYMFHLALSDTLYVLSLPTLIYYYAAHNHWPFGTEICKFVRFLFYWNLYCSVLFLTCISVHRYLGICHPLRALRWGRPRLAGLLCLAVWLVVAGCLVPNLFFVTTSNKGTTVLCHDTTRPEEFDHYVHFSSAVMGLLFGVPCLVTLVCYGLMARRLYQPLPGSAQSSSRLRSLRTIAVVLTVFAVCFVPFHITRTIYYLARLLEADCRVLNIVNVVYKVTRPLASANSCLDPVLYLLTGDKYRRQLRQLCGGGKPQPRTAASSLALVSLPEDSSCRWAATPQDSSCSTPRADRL

P2Y purinoceptor 2 [2] = target: T2, P2Y purinoceptor 2 (Homo sapiens, UniProt P41231); assay: Agonist activity evaluated as change in the level of cytosolic calcium in 1321N astrocytoma cells infected with a retrovirus encoding the human P2Y2 receptor
T2 sequence (P41231 whole entry): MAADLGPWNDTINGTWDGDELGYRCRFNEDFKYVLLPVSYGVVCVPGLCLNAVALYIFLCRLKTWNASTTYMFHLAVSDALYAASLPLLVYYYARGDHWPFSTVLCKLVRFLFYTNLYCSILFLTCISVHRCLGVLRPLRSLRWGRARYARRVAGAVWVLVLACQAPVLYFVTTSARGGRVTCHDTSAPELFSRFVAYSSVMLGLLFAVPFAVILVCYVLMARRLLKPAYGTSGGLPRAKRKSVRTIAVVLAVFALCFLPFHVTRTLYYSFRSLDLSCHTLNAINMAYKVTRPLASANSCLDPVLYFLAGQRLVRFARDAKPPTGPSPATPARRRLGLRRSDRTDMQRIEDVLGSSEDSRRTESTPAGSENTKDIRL

P2Y purinoceptor 1 = P2Y purinoceptor 1 (Homo sapiens, UniProt P47900); assay: Agonist activity evaluated as change in the level of cytosolic calcium in 1321N astrocytoma cells infected with a retrovirus encoding the human P2Y1 receptor at 100 uM; IA is inactive
Sequence of P2Y purinoceptor 1 (P47900 whole entry): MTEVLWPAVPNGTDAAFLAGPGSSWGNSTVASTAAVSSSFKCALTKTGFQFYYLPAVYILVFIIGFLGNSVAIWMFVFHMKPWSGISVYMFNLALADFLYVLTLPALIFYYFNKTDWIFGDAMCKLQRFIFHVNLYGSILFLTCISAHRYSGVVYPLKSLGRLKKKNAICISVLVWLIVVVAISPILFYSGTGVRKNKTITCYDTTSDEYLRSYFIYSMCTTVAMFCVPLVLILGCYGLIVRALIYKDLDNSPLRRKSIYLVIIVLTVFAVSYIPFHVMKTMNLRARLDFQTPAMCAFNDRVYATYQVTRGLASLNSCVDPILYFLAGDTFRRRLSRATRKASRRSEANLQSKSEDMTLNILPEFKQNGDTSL

P2Y purinoceptor 6 = P2Y purinoceptor 6 (Homo sapiens, UniProt Q15077); assay: Agonist activity evaluated as change in the level of cytosolic calcium in 1321N astrocytoma cells infected with a retrovirus encoding the human P2Y6 receptor
Sequence of P2Y purinoceptor 6 (Q15077 whole entry): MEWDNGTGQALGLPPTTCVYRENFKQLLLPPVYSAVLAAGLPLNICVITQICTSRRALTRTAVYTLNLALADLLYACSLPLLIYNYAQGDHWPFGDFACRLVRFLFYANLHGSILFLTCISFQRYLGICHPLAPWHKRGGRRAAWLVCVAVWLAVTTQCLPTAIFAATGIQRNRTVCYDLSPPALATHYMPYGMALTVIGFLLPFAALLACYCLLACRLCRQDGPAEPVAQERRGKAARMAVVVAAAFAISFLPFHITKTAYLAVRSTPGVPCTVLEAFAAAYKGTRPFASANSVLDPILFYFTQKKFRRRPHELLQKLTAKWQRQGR
Method in brief: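 Cells grown to confluence, then loaded with Fluo-3 AM (2.5 μM final) for 60 min at 25 °C in buffer (mM: KCl 10.0, NaCl 118, CaCl2 2.5, MgCl2 1.0, HEPES 20, glucose 10; pH 7.4). Dye washed off. Activation read as change in fluorescence intensity on FLIPR (cytosolic calcium mobilization). Agonist potency given as EC50.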

P2Y purinoceptor 4 [3] = target: T1, P2Y purinoceptor 4; assay: Agonist activity evaluated as change in the level of cytosolic calcium in 1321N astrocytoma cells infected with a retrovirus encoding the human P2Y4 receptor at 100 uM; IA is inactive
P2Y purinoceptor 2 [4] = target: T2, P2Y purinoceptor 2; assay: Agonist activity evaluated as change in the level of cytosolic calcium in 1321N astrocytoma cells infected with a retrovirus encoding the human P2Y2 receptor at 100 uM; IA is inactive

Row | SMILES | EC50 (P2Y purinoceptor 4 [1]) | EC50 (P2Y purinoceptor 2 [2]) | EC50 (P2Y purinoceptor 1) | EC50 (P2Y purinoceptor 6) | EC50 (P2Y purinoceptor 4 [3]) | EC50 (P2Y purinoceptor 2 [4])
1 | O=c1ccn([C@@H]2O[C@H](COP(=O)(O)OP(=O)(O)OP(=O)(O)OC[C@@H]3O[C@H](n4ccc(=O)[nH]c4=O)[C@@H](O)[C@H]3O)[C@@H](O)[C@H]2O)c(=O)[nH]1 | > 100 µM | 22 µM | Not Active | 0.2 µM | – | –
2 | O=c1ccn([C@@H]2O[C@H](COP(=O)(O)OP(=O)(O)OP(=O)(O)OP(=O)(O)OC[C@@H]3O[C@H](n4ccc(=O)[nH]c4=O)[C@@H](O)[C@H]3O)[C@@H](O)[C@H]2O)c(=O)[nH]1 | 0.4 µM | – | Not Active | 20 µM | – | –
3 | O=c1ccn([C@@H]2O[C@H](COP(=O)(O)OP(=O)(O)OP(=O)(O)OP(=O)(O)OP(=O)(O)OP(=O)(O)OP(=O)(O)OC[C@@H]3O[C@H](n4ccc(=O)[nH]c4=O)[C@@H](O)[C@H]3O)[C@@H](O)[C@H]2O)c(=O)[nH]1 | > 30 µM | 8.4 µM | Not Active | > 100 µM | – | –
4 | O=c1ccn([C@@H]2O[C@H](COP(=O)(O)OP(=O)(O)OP(=O)(O)OP(=O)(O)OP(=O)(O)OC[C@@H]3O[C@H](n4ccc(=O)[nH]c4=O)[C@@H](O)[C@H]3O)[C@@H](O)[C@H]2O)c(=O)[nH]1 | > 20 µM | 5.6 µM | Not Active | > 30 µM | – | –
5 | O=c1ccn([C@@H]2O[C@H](COP(=O)(O)OP(=O)(O)OP(=O)(O)OP(=O)(O)OP(=O)(O)OP(=O)(O)OC[C@@H]3O[C@H](n4ccc(=O)[nH]c4=O)[C@@H](O)[C@H]3O)[C@@H](O)[C@H]2O)c(=O)[nH]1 | > 30 µM | 9.8 µM | Not Active | > 30 µM | – | –
6 | O=c1ccn([C@@H]2O[C@H](COP(=O)(O)OP(=O)(O)OC[C@@H]3O[C@H](n4ccc(=O)[nH]c4=O)[C@@H](O)[C@H]3O)[C@@H](O)[C@H]2O)c(=O)[nH]1 | – | – | Not Active | > 30 µM | Not Active | Not Active
7 | O=c1ccn([C@@H]2O[C@H](COP(=O)(O)OP(=O)(O)OP(=O)(O)O)[C@@H](O)[C@H]2O)c(=O)[nH]1 [URIDINE TRIPHOSPHATE] | 0.1 µM | 0.03 µM | Not Active | > 10 µM | – | –
8 | O=c1ccn([C@@H]2O[C@H](COP(=O)(O)OP(=O)(O)O)[C@@H](O)[C@H]2O)c(=O)[nH]1 [URIDINE_DIPHOSPHATE] | – | > 10 µM | Not Active | 0.1 µM | Not Active | –
